This is an account of results in ChEMBL document CHEMBL3217512, “Indole/triazole conjugates are selective inhibitors and inducers of bacterial biofilms” (Medchemcomm, 2013).

Molecules are shown by their SMILES. Some results are limits rather than exact numbers.

Series [1] concerns Escherichia coli. The series can be described thus: Antimicrobial activity against Escherichia coli K-12 ER2718 assessed as effect on planktonic growth at IC50 after 2 to 24 hrs. It is filed as organism-based.
For series [2], the system named is Staphylococcus aureus. The series can be described thus: Antimicrobial activity against Staphylococcus aureus 29213 assessed as effect on planktonic growth at IC50 after 2 to 24 hrs. Type of series: organism-based. To be noted: in vivo.
For series [3], the system named is Escherichia coli. The series can be described thus: Induction of biofilm formation in Escherichia coli K-12 ER2718 at 50 uM after 24 hrs by crystal violet staining-based assay relative to control. It is filed as functional. In short, it runs like this:
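Static biofilm assay with compounds at 50 μM and crystal violet read-out, relative to an untreated control. Compounds increasing biofilm by less than 50% were called inducers, and by more than 50% strong inducers.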

For series [4], the system named is Staphylococcus aureus. The series can be described thus: Antimicrobial activity against Staphylococcus aureus 29213 assessed as effect on planktonic growth at IC50 after 2 to 24 hrs by colony count method. Type of series: organism-based. Particulars: in vivo.
The subject of series [5] is Escherichia coli. The series can be described thus: Antimicrobial activity against Escherichia coli K-12 ER2718 assessed as effect on planktonic growth at PC25 after 2 to 24 hrs. Type of series: organism-based.
The test system of series [6] is Staphylococcus aureus. The experiment in a line: Antimicrobial activity against methicillin-resistant Staphylococcus aureus BAA 44 assessed as effect on planktonic growth at IC50 after 2 to 24 hrs by colony count method. Type of series: organism-based. To be noted: in vivo.
In series [7] the test system is Escherichia coli. The series can be described thus: Antimicrobial activity against Escherichia coli K-12 ER2718 assessed as effect on planktonic growth at PC75 after 2 to 24 hrs by colony count method. It is filed as organism-based. To be noted: in vivo.
In series [8] the test system is Acinetobacter baumannii. The series can be described thus: Antimicrobial activity against Acinetobacter baumannii 19606 assessed as effect on planktonic growth at IC50 after 2 to 24 hrs. Details: species or system ATCC 19606.
For series [9], the system named is Staphylococcus aureus. The experiment in a line: Inhibition of biofilm formation in methicillin-resistant Staphylococcus aureus BAA 44 at 150 uM after 24 hrs by crystal violet staining-based assay relative to control. It is filed as functional. To be noted: BAA 44, 24 h. Put shortly:
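Static biofilm development in MRSA, read out by crystal violet staining against an untreated control. Initial screen at 150 μM. Inhibitors then went to dose-response, with IC50 taken as the concentration giving 50% inhibition of biofilm growth. Induction was judged at 50 μM: under 50% induction counted as "inducer", over 50% as "strong inducer".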

Series [10] concerns Staphylococcus aureus. The series can be described thus: Antimicrobial activity against methicillin-resistant Staphylococcus aureus BAA 44 assessed as effect on planktonic growth at IC50 after 2 to 24 hrs. Type of series: organism-based. To be noted: in vivo.
For series [11], the system named is Escherichia coli. The series can be described thus: Antimicrobial activity against Escherichia coli K-12 ER2718 assessed as effect on planktonic growth at PC50 after 2 to 24 hrs by colony count method. Particulars: in vivo. It is filed as organism-based.
Series [12] deals with Escherichia coli. The experiment in a line: Antimicrobial activity against Escherichia coli K-12 ER2718 assessed as effect on planktonic growth at PC75 after 2 to 24 hrs. To be noted: in vivo. Type of series: organism-based.
Series [13] concerns Escherichia coli. The experiment in a line: Antimicrobial activity against Escherichia coli K-12 ER2718 assessed as effect on planktonic growth at IC50 after 2 to 24 hrs by colony count method. Type of series: organism-based.
Series [14] relates to Acinetobacter baumannii. The series can be described thus: Inhibition of biofilm formation in Acinetobacter baumannii 19606 at 150 uM after 24 hrs by crystal violet staining-based assay relative to control. Type of series: functional. Particulars: ATCC 19606 = CIP 70.34 = JCM 6841, 24 h.
The subject of series [15] is Escherichia coli. The series can be described thus: Antimicrobial activity against Escherichia coli K-12 ER2718 assessed as effect on planktonic growth at PC50 after 2 to 24 hrs. Type of series: organism-based.
The subject of series [16] is Escherichia coli. The experiment in a line: Antimicrobial activity against Escherichia coli K-12 ER2718 assessed as effect on planktonic growth at 50 uM after 2 to 24 hrs. It is filed as organism-based. In short, it runs like this: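 Growth curve analysis of planktonic bacteria with each biofilm inducer at 50 μM, used to assess toxicity.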
In series [17] the test system is Escherichia coli. The series can be described thus: Antimicrobial activity against Escherichia coli K-12 ER2718 assessed as effect on planktonic growth at PC25 after 2 to 24 hrs by colony count method. Type of series: organism-based.
Series [18] has as its system Acinetobacter baumannii. The experiment in a line: Antimicrobial activity against Acinetobacter baumannii 19606 assessed as effect on planktonic growth at IC50 after 2 to 24 hrs by colony count method. Also noted: species or system ATCC 19606.
In series [19] the test system is Staphylococcus aureus. The series can be described thus: Inhibition of biofilm formation in Staphylococcus aureus 29213 at 150 uM after 24 hrs by crystal violet staining-based assay relative to control. Type of series: functional. To be noted: Staphylococcus aureus, 29213, 24 h.
The subject of series [20] is Escherichia coli. The series can be described thus: Inhibition of biofilm formation in Escherichia coli K-12 ER2718 at 150 uM after 24 hrs by crystal violet staining-based assay relative to control. It is filed as functional. Particulars: K-12 ER2718, 24 h.

For `CCCCCCNC(=O)Cn1cc(Cc2c[nH]c3ccccc23)nn1`, the Activity result is given as “Non-toxic” with Escherichia coli [1]; “Non-toxic” in the series with Staphylococcus aureus [2]; less than 50% with Escherichia coli [3]; “Non-toxic” in the series on Staphylococcus aureus [4]; “Non-toxic” in the series with Escherichia coli [5]; “Non-toxic” in the series on Staphylococcus aureus [6]. Moreover, the Activity entry in the series with Escherichia coli [7], with Acinetobacter baumannii [8], with Staphylococcus aureus [10], in the series on Escherichia coli [11], with Escherichia coli [12] and in the series on Escherichia coli [13] was “Non-toxic” throughout. The Activity result with Escherichia coli [15], in the series on Escherichia coli [16], with Escherichia coli [17] and in the series with Acinetobacter baumannii [18] was “Non-toxic” throughout. The inhibition – broadly, the share of the control response that was lost under treatment – at 150 µM with Staphylococcus aureus [9] is less than 5%; in the series on Acinetobacter baumannii [14], 25%; in the series on Staphylococcus aureus [19] it was less than 5%.

In the case of `CCCCCCc1ccc(C(=O)NCCn2cc(Cc3c(Br)[nH]c4ccccc34)nn2)cc1`, the Activity entry is “Non-toxic” in the series on Escherichia coli [1]; “Non-toxic” with Staphylococcus aureus [2]; less than 50% with Escherichia coli [3]; “Non-toxic” with Staphylococcus aureus [4]; “Non-toxic” in the series on Escherichia coli [5]; “Non-toxic” in the series on Staphylococcus aureus [6]. Besides, the Activity result in the series with Escherichia coli [7], with Acinetobacter baumannii [8], with Staphylococcus aureus [10], in the series on Escherichia coli [11], in the series with Escherichia coli [12] and in the series on Escherichia coli [13] was “Non-toxic” throughout. In addition, the Activity result in the series with Escherichia coli [15], with Escherichia coli [16], in the series with Escherichia coli [17] and in the series with Acinetobacter baumannii [18] was “Non-toxic” in each case. The inhibition at 150 µM in the series on Staphylococcus aureus [9] turned out to be 25%; with Acinetobacter baumannii [14] it was 22%; with Staphylococcus aureus [19], 40%.

On to `O=C(NCCn1cc(Cc2c[nH]c3ccccc23)nn1)c1ccccc1`, for which the Activity result with Escherichia coli [1], in the series with Staphylococcus aureus [2], in the series on Staphylococcus aureus [4], in the series with Staphylococcus aureus [6], in the series with Acinetobacter baumannii [8] and in the series with Staphylococcus aureus [10] was “Non-toxic” in each case. The Activity entry in the series on Escherichia coli [13] and with Acinetobacter baumannii [18] was “Non-toxic” throughout. Besides, the inhibition at 150 µM in the series on Staphylococcus aureus [9] was less than 5%; in the series with Escherichia coli [20], less than 5%; in the series with Acinetobacter baumannii [14], less than 5%; in the series with Staphylococcus aureus [19], 23%.

As to `O=C(NCCn1cc(Cc2csc3ccccc23)nn1)c1ccccc1`, the Activity result with Escherichia coli [1], in the series on Staphylococcus aureus [2], with Staphylococcus aureus [4], in the series with Staphylococcus aureus [6], in the series on Acinetobacter baumannii [8] and with Staphylococcus aureus [10] was “Non-toxic” throughout. In addition, the Activity result with Escherichia coli [13] and in the series on Acinetobacter baumannii [18] was “Non-toxic” in each case. For the same molecule, the inhibition at 150 µM in the series with Staphylococcus aureus [9] was less than 5%; in the series on Escherichia coli [20], 14%; in the series on Acinetobacter baumannii [14] it was less than 5%; in the series on Staphylococcus aureus [19] it was less than 5%.

As for `COc1ccc(CNC(=O)Cn2cc(Cc3c[nH]c4ccccc34)nn2)cc1`, the Activity entry with Escherichia coli [1], with Staphylococcus aureus [2], in the series with Staphylococcus aureus [4], in the series with Staphylococcus aureus [6], with Acinetobacter baumannii [8] and in the series on Staphylococcus aureus [10] was “Non-toxic” throughout. For the same molecule, the Activity result in the series on Escherichia coli [13] and in the series on Acinetobacter baumannii [18] was “Non-toxic” in each case. Besides, the inhibition at 150 µM was less than 5% with Staphylococcus aureus [9], less than 5% in the series on Escherichia coli [20], 20% with Acinetobacter baumannii [14] and less than 5% in the series with Staphylococcus aureus [19].

As to `CCCCCCc1ccc(C(=O)NCCn2cc(Cc3csc4ccccc34)nn2)cc1`, the Activity result in the series on Escherichia coli [1], with Staphylococcus aureus [2], with Staphylococcus aureus [4], in the series with Staphylococcus aureus [6], with Acinetobacter baumannii [8] and in the series on Staphylococcus aureus [10] was “Non-toxic” in each case. The Activity result with Escherichia coli [13] and with Acinetobacter baumannii [18] was “Non-toxic” throughout. The inhibition at 150 µM in the series with Staphylococcus aureus [9], in the series on Escherichia coli [20], in the series on Acinetobacter baumannii [14] and in the series on Staphylococcus aureus [19] was less than 5% throughout.

Turning to `O=C(Cn1cc(Cc2c[nH]c3ccccc23)nn1)Nc1ccccc1`, the Activity result in the series with Escherichia coli [1] was “Non-toxic”; in the series on Staphylococcus aureus [2] it was “Non-toxic”; in the series with Escherichia coli [3], less than 50%; with Staphylococcus aureus [4], “Non-toxic”; in the series with Escherichia coli [5], “Non-toxic”; in the series with Staphylococcus aureus [6] it was “Non-toxic”. For the same molecule, the Activity entry with Escherichia coli [7], in the series on Acinetobacter baumannii [8], in the series on Staphylococcus aureus [10], with Escherichia coli [11], in the series with Escherichia coli [12] and with Escherichia coli [13] was “Non-toxic” each time. Also, the Activity result with Escherichia coli [15], with Escherichia coli [16], with Escherichia coli [17] and in the series with Acinetobacter baumannii [18] was “Non-toxic” in each case. The inhibition at 150 µM with Staphylococcus aureus [9], with Acinetobacter baumannii [14] and with Staphylococcus aureus [19] was less than 5% throughout.

Consider `CCCCCCNC(=O)Cn1cc(Cc2csc3ccccc23)nn1`, for which the Activity result in the series with Escherichia coli [1], in the series on Staphylococcus aureus [2], in the series with Staphylococcus aureus [4], in the series on Staphylococcus aureus [6], in the series on Acinetobacter baumannii [8] and in the series with Staphylococcus aureus [10] was “Non-toxic” in each case. The Activity entry in the series with Escherichia coli [13] and in the series on Acinetobacter baumannii [18] was “Non-toxic” in each case. The inhibition at 150 µM is less than 5% in the series on Staphylococcus aureus [9], less than 5% in the series on Escherichia coli [20], 20% in the series with Acinetobacter baumannii [14] and less than 5% with Staphylococcus aureus [19].

Consider `COc1ccc(CNC(=O)Cn2cc(Cc3csc4ccccc34)nn2)cc1`, for which the Activity result with Escherichia coli [1], in the series with Staphylococcus aureus [2], with Staphylococcus aureus [4], in the series on Staphylococcus aureus [6], in the series with Acinetobacter baumannii [8] and in the series with Staphylococcus aureus [10] was “Non-toxic” throughout. Moreover, the Activity entry in the series on Escherichia coli [13] and with Acinetobacter baumannii [18] was “Non-toxic” throughout. Moreover, the inhibition at 150 µM in the series with Staphylococcus aureus [9] is less than 5%; in the series on Escherichia coli [20], less than 5%; in the series with Acinetobacter baumannii [14] it was 20%; with Staphylococcus aureus [19], less than 5%.
